Key:
[1] = target: Tyrosine-protein kinase CSK (Homo sapiens) (UniProt P41240); test: Inhibition of human full-length N-terminal GST-fused CSK (1 to 450 (end)residues) expressed in baculovirus expression system at 20 uM measured after 1 hr in presence of peptide substrate and ATP by off-chip mobility shift assay relative to control
How it was run: (§1)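 Off-chip mobility shift assay. Product and substrate peptides were separated; activity was taken as P/(P+S). Complete reaction was set as 0% inhibition and enzyme-free background as 100%. Run in triplicate, mean ± SD.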

[2] = target: Epidermal growth factor receptor (Homo sapiens) (UniProt P00533); test: Inhibition of human N-terminal GST-fused EGFR cytoplasmic domain (669 to 1210 (end)residues) expressed in baculovirus expression system at 20 uM measured after 1 hr in presence of peptide substrate and ATP by off-chip mobility shift assay relative to control; how it was run: as §1
Sequence of Epidermal growth factor receptor (Homo sapiens) (P00533 whole entry, the tested form may be a part): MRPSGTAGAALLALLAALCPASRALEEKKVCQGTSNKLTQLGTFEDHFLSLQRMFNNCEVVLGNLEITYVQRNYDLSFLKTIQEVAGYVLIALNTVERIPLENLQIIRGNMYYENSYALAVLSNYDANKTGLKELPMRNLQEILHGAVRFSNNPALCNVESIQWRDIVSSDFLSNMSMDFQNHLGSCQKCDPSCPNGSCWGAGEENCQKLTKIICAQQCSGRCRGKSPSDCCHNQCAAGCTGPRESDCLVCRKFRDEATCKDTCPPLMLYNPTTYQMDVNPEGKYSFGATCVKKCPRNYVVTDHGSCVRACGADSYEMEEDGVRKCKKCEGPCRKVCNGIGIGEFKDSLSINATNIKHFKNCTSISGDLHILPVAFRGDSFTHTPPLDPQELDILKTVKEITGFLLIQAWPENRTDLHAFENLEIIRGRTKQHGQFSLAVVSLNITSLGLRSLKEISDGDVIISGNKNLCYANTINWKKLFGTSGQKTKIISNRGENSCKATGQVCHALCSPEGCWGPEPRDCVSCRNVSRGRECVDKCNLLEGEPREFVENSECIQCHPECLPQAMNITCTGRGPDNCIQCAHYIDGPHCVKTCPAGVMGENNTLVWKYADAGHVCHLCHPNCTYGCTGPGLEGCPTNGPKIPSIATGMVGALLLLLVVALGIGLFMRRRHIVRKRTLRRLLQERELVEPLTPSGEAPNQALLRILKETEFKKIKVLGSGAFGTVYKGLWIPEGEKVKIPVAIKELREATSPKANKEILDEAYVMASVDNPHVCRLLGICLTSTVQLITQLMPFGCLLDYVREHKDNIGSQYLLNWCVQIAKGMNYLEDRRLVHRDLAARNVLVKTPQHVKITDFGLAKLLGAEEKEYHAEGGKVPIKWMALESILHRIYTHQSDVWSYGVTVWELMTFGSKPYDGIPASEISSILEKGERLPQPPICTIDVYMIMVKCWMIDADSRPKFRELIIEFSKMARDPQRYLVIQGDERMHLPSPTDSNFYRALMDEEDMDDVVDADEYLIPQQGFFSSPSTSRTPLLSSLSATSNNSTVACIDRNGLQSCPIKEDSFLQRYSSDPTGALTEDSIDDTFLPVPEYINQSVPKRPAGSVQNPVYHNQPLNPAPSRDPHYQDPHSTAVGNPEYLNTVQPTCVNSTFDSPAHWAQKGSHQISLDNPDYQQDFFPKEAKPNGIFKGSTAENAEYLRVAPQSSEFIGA

[3] = target: T1, Tyrosine-protein kinase JAK3 (Homo sapiens) (UniProt P52333); test: Inhibition of human N-terminal His-tagged JAK3 catalytic domain (795 to 1124 (end)residues) expressed in baculovirus expression system at 20 uM measured after 1 hr in presence of peptide substrate and ATP by off-chip mobility shift assay relative to control; how it was run: as §1
T1 sequence (whole entry): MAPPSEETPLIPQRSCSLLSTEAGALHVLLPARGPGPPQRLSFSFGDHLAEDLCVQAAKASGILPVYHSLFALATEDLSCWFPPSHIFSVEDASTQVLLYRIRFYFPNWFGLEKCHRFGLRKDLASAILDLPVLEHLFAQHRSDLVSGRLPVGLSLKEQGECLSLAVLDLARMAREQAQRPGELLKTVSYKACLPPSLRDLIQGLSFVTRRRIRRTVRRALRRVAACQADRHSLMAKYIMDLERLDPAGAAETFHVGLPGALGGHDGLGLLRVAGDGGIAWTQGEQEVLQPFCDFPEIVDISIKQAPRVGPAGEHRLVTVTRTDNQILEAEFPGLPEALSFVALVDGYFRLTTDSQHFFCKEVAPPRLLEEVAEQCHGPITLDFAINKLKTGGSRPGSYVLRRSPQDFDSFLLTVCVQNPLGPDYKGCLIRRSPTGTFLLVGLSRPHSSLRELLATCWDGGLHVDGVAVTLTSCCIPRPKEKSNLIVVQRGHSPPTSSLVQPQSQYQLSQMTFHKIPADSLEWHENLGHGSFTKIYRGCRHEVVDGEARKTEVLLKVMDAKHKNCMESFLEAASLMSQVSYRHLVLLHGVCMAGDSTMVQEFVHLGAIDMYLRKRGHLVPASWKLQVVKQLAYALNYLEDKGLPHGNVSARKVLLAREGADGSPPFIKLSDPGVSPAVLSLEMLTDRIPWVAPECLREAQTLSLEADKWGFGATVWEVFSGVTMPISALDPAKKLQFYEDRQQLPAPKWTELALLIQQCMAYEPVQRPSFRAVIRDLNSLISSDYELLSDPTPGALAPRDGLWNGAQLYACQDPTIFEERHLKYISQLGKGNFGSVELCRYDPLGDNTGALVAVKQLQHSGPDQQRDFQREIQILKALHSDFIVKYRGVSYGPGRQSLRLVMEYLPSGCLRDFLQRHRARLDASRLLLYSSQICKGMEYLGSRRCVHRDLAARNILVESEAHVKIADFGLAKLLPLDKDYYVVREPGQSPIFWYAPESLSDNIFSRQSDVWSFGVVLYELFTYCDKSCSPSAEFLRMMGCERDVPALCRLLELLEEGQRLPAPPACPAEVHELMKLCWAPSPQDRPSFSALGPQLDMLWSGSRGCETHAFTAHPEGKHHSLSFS

[4] = target: Vascular endothelial growth factor receptor 2 (Homo sapiens) (UniProt P35968); test: Inhibition of human N-terminal GST-fused KDR cytoplasmic domain (790 to 1356 (end)residues) expressed in baculovirus expression system at 20 uM measured after 1 hr in presence of peptide substrate and ATP by off-chip mobility shift assay relative to control; how it was run: as §1
Sequence of Vascular endothelial growth factor receptor 2 (Homo sapiens) (P35968 whole entry, the tested form may be a part): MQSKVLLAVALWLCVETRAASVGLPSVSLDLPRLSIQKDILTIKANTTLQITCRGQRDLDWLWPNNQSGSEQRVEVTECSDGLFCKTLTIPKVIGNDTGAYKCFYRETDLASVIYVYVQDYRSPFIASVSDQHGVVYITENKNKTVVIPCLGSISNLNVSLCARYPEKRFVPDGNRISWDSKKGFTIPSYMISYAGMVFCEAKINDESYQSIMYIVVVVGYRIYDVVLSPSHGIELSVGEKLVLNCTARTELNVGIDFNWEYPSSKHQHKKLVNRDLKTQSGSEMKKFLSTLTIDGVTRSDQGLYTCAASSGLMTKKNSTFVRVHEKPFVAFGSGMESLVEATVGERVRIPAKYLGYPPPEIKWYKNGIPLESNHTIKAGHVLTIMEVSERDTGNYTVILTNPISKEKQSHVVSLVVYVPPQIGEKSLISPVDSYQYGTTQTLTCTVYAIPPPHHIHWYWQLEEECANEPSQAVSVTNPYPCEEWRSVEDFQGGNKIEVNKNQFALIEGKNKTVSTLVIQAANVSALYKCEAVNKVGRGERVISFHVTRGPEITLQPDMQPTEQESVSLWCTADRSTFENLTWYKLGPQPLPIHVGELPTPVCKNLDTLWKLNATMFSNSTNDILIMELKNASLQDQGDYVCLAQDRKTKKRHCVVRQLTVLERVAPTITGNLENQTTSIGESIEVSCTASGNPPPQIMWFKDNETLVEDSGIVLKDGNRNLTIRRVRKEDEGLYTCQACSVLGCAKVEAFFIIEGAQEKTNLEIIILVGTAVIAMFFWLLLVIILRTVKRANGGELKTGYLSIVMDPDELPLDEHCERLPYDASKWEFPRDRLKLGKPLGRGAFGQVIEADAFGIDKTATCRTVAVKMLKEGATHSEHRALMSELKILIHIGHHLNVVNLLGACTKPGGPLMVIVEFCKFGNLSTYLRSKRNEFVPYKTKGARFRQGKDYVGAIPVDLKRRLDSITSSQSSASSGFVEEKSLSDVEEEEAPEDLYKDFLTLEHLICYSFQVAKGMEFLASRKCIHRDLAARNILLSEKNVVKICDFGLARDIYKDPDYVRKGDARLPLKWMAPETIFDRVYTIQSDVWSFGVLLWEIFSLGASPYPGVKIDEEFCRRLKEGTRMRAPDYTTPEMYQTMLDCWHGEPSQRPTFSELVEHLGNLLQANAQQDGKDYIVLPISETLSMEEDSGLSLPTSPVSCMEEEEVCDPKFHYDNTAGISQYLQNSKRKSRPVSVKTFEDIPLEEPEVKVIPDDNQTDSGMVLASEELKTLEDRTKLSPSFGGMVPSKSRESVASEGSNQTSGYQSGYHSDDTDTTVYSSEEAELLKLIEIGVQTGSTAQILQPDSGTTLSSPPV

[5] = target: High affinity nerve growth factor receptor (Homo sapiens) (UniProt P04629); test: Inhibition of human N-terminal GST-fused TRKA cytoplasmic domain (436 to 790 (end)residues) expressed in baculovirus expression system at 20 uM measured after 1 hr in presence of peptide substrate and ATP by off-chip mobility shift assay relative to control; how it was run: as §1
Sequence of High affinity nerve growth factor receptor (Homo sapiens) (P04629 33-796 limits assumed): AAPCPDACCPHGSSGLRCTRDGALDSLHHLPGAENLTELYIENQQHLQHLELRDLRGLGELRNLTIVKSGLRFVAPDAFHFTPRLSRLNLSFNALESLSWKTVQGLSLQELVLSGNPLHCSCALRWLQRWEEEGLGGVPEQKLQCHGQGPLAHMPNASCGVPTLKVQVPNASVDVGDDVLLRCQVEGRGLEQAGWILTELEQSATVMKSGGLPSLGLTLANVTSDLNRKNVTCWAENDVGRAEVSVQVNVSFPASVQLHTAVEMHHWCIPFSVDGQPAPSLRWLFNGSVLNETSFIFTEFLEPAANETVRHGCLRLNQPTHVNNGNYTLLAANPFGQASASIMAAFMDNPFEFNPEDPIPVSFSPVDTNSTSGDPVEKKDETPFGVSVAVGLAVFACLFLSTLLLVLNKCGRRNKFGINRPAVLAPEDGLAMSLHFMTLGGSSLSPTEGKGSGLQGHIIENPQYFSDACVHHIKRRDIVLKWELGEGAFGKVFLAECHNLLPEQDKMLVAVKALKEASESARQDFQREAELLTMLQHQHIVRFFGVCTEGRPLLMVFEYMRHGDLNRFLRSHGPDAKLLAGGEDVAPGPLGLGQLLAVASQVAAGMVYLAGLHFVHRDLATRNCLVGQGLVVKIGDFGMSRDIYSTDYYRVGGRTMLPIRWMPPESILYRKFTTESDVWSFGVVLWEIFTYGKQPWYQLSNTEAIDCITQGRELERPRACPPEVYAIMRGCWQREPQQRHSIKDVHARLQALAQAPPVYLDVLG

[6] = Induction of apoptosis in human HCC827 Gefitinib-resistant (GR) cells assessed as late apoptotic/necrotic cells at 20 uM measured after 24 hrs by Annexin V-[…]propidium iodide staining based flow cytometry relative to control; type: functional, HCC827 Gefitinib-resistant (GR) cell
How it was run: (§2)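 Resistant cells were seeded at 500.000 per dish and treated the next day for 24 h at 20 μM. Cells were harvested, washed in PBS, and stained with annexin V-Alexa 488 and PI, then analysed by flow cytometry. Early apoptotic cells were scored as annexin+/PI−, late apoptotic/necrotic cells as annexin+/PI+.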

[7] = Induction of apoptosis in human PC9-OR cells assessed as early apoptotic cells at 20 uM measured after 24 hrs by Annexin V-[…]propidium iodide staining based flow cytometry relative to control; type: functional; how it was run: as §2

Sequence of Tyrosine-protein kinase CSK (Homo sapiens) (P41240 2-450 limits assumed): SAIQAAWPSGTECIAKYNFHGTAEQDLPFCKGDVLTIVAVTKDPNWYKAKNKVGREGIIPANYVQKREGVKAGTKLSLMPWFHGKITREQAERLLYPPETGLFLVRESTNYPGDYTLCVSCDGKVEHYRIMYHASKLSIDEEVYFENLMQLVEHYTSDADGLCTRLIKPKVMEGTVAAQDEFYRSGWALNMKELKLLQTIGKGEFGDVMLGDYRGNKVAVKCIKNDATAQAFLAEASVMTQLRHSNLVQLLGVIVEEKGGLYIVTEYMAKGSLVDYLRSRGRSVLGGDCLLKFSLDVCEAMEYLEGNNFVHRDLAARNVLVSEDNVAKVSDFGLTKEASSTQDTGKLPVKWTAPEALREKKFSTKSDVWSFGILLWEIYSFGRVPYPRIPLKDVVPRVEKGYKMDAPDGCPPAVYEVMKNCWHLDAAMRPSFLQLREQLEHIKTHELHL

Row | Structure (SMILES) | inhibition [1] [%] | inhibition [2] [%] | inhibition [3] [%] | inhibition [4] [%] | inhibition [5] [%] | Activity [6] [%] | Activity [7] [%]
1 | Cc1ccc(NC(=O)CN2C(=O)/C(=N\NC(=O)c3cc(Br)ccc3O)c3ccccc32)cc1 | 93.5 | 85.2 | 83.8 | 81.4 | 80 | 96.2 | 75.5
2 | Cc1ccc(NC(=O)CN2C(=O)/C(=N\NC(=O)c3cc(Br)ccc3O)c3ccc(Cl)cc32)cc1 | 82.1 | 72.9 | 76.6 | 66.6 | 66.9 |  | 
3 | O=C(CN1C(=O)/C(=N\NC(=O)c2cc(Br)ccc2O)c2c(Br)cccc21)Nc1ccc([N+](=O)[O-])cc1 | 82.9 | 69.3 | 78.9 | 61.2 | 65.9 |  | 
4 | Cc1ccc(NC(=O)CN2C(=O)/C(=N\NC(=O)c3cc(Br)ccc3O)c3ccc(Br)cc32)cc1 | 86.1 | 70.9 | 72.4 | 63.5 | 64.3 | 90.8 | 57.5
